The list is not random: actives were taken first. Their share in the collection is about 5.9%.
Measles CPE: protection of cells from measles virus | AID 841 | hit rate 1.5% among 140,000 | Measles virus-infected cells, CPE protection, absorbance | protection (pct of control), % at 4 µM; in the data active = protection mostly above about 24%, no sharp cut-off; inactive = mostly below about 26%
DAT uptake mod: human DAT dopamine uptake with cocaine, either direction | Q01959 | LLC-PK1 hDAT cells, [14C]-dopamine uptake with cocaine IC80; actives deviate in either direction | B-score at 10 µM | hit rate 1.3% among 110,000;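 active = Z score or B-score, a plate-position-corrected score, falls beyond the plate's 99.7% confidence bounds, in either direction; inactive = both scores lie inside the 99.7% bounds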
Pyk2 oligo antag: Pyk2 (human) oligomerization antagonism. Q14289. Q293 cells, Pyk2 FERM NanoBiT luminescence; active compounds read low. z-score (the deposit names both 25 µM and 10 µM). hit rate 0.83% among 99,000. AID 1347419;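 active = Z-score of -3 or lower, scaled per plate to the spread of control and sample wells; inactive = z-score above -3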;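 note: negative z-score means lost luminescence so less FERM oligomerization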
HIV Rev-RRE inh: disrupts HIV-1 Rev binding to RRE RNA; Rev peptide-RRE RNA binding, FRET; inhibition, % at 8 µM; hit rate 0.79% among 97,000; AID 704;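 active = inhibition above the screen-wide mean plus 3 SD, cut at about 35% in these data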
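Test system: Cy5-tagged RRE RNA duplex with fluorescein-tagged Rev peptide; Probe or stimulus: labelled Rev peptide; Schedule: 5 min preincubation and 15 min binding, 25 °C; Signal: FRET fluorescence readout; Evaluation: % inhibition from 671/540 nm acceptor-to-donor ratio, scaled between controls; Control set: DMSO and neomycin B.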
Cav3 T inh: human Cav3.2 channel inhibition, primary screen | O95180 | Cav3.2-expressing cells, Fluo-4 calcium fluorescence FDSS; active compounds read low | B-score at 10 µM | hit rate 4% among 100,000 | AID 449739;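 active = single-dose well whose peak fluorescence ratio is a statistical outlier from its plate by either plate-standardised score or position-corrected B-score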
Phagocytosis inh: blocks phagocytosis by macrophages. J774A.1 macrophage IgG-bead phagocytosis, imaging. inhibition, % at 5 µM. hit rate 0.07% among 110,000;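 active = inhibition above the mean of the plate negative controls plus 5 SD, cut at about 13% in these data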;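 note: phagocytic index as fraction of beads internalized from green versus red external bead signal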
Numbers stand for hits; n = inactive; x = not tested or not shown; [ ] = dose if it differs, or a comment.

SMILES	Measles CPE	DAT uptake mod	Pyk2 oligo antag	HIV Rev-RRE inh	Cav3 T inh	Phagocytosis inh
CCCCOC(=O)c1ccc(NC(=O)/C=C/c2cccs2)cc1	n	x	x	x	x	n
COc1cc(C)c(S(=O)(=O)N2CCCC2)cc1C	n	n	n	n	n	n
COc1ccc(OCCNc2cc(N3CCCCC3)ccc2[N+](=O)[O-])cc1	n	x	n	n	x	x
Cc1cc(C(=O)CN2CCCC(C)C2)c(C)n1-c1ccc(F)cc1 (configuration not stated)	n	x	x	x	x	n
COc1ccc(CC(=O)Nc2ccc(-c3noc(-c4cccc(OC)c4)n3)cc2)cc1	n	n	n	n	-4.2	x
Cc1ccc(NC(=O)Cc2nc(CSc3nnc(-c4ccc5c(c4)OCO5)o3)cs2)cc1	n	n	n	n	-5.4	n
Cc1ccccc1N(CC(=O)NCCc1ccccc1)C(=O)c1ccc(N2CCCC2)nc1	n	n	n	n	-4.8	n
CCOC(=O)Cn1c2c(c(=N)c3c1CCC3)CCC2	n	n	n	n	n	n
COc1ccc(S(=O)(=O)N2CCCCCC2)cc1N(C)S(=O)(=O)c1ccc(C)cc1	n	x	n	x	x	n
COc1ccccc1C(=O)NCC(=O)OC(C)C(=O)NC(=O)NC1CCCCC1 (configuration not stated)	n	n	n	n	n	n
Cc1ccc(C2=[N+]([O-])C(C)(C)N(O)C2(C)C)cc1	46	x	x	x	x	n
CC(=O)NC1(c2nnnn2CCOC(=O)Nc2ccc(Cl)cc2)CCCCC1	n	n	n	n	n	n
Cc1cc(S(=O)(=O)N2CCN(c3ccccc3C)CC2)ccc1F	n	n	-3.6	n	n	n
CCCC(C)NC(=O)c1ccc2[nH]c3c(c2c1)CC(C)CC3 (configuration not stated)	n	n	n	n	-5	n
COc1ccc(-n2c(CCc3ccccc3)nnc2SCC(=O)NCc2ccccc2)cc1	n	n	n	n	n	n
CC1CCc2c(sc(NS(=O)(=O)c3ccccc3)c2C(=O)OC(C)C)C1 (configuration not stated)	n	n	n	n	-5.1	x
O=C(NCc1ccc2c(c1)OCO2)C1CC(c2ccc(Cl)cc2)=NO1 (configuration not stated)	n	n	n	n	-5.6	n
O=C(Cn1nnc(-c2ccccc2Cl)n1)NCc1ccc2c(c1)OCO2	n	n	n	n	n	n
Cc1ccc(Nc2c([N+](=O)[O-])cc(C(=O)N3CC(=O)Nc4ccccc43)cc2[N+](=O)[O-])c(C)c1	n	n	-3.4	n	n	x
CCN(CC)S(=O)(=O)c1ccc2oc(C(=O)NCCCN3CCOCC3)c(C)c2c1	n	n	n	n	n	n
CCN(CC)S(=O)(=O)c1ccc2oc(C(=O)NCc3ccc(F)cc3)c(C)c2c1	n	n	n	x	-6.8	n
CC1(C)OC(=O)C2(Cc3ccccc3N3CCCCC32)C(=O)O1 (configuration not stated)	n	n	n	n	n	n
O=C(NC1CCCCC1)c1ccc(CNc2ccccc2)o1	36	n	n	n	n	n
C=CCn1c(SCC(=O)Nc2sc(C)c(C)c2C(=O)OCC)nnc1-c1sc(N)nc1C	n	n	-4.5	n	n	n
Nc1c(S(=O)(=O)c2ccccc2)c2nc3ccccc3nc2n1Cc1ccco1	n	n	n	43	n	x
SMILES	Measles CPE	DAT uptake mod	Pyk2 oligo antag	HIV Rev-RRE inh	Cav3 T inh	Phagocytosis inh
NNC(=O)CN1C(=O)Nc2ccc(Br)cc2C1c1ccccc1 (configuration not stated)	n	n	n	n	n	x
COc1ccc(NS(=O)(=O)c2cc(OC)ccc2NC(=O)c2cc(C)oc2C)cc1	n	n	n	n	n	n
CN(C)c1nc2c(c(=O)n(C)c(=O)n2C)n1Cc1ccccc1	n	n	n	n	n	n
Cc1ccc(-c2csc(NC(=O)c3ccc4c(=O)n5c(nc4c3)CCCCC5)n2)cc1	55.9	x	x	x	x	n
Cc1cc(/C=C2\SC(=S)NC2=O)c(C)n1C	n	n	n	54	n	n
O=C(Cn1cccc1)N1CCc2ccccc21	100	n	n	n	n	n
C=CCn1c(SCC(=O)NC2CCCCC2)nnc1-c1sc(N)nc1C	n	n	n	n	n	n
COc1ccc(OC)c(C2C=C(C34CC5CC(CC(C5)C3)C4)NC(=S)N2)c1 (configuration not stated)	34	x	x	x	x	n
O=C(Nc1ccc(S(=O)(=O)N2CCCC2)cc1)c1ccc2c(=O)n3c(nc2c1)CCCCC3	n	x	x	x	x	n
COc1ccc(Cl)cc1S(=O)(=O)N1CCN(c2ccc(F)cc2)CC1	n	n	n	n	-3.7	n
O=C(CN1CCCCC1)Nc1ccccc1NC(=O)CN1CCCCC1	n	n	n	n	n	n
Cc1c(C(=O)NCc2ccc3c(c2)OCO3)oc2ccccc12	n	n	n	n	-5.6	x
Cn1c(=O)c(=O)n(C)c2cc(S(=O)(=O)N3CCN(c4ccccc4F)CC3)ccc21	n	x	x	x	x	n
O=C(NCc1ccc2c(c1)OCO2)c1ccc(-c2ccc(Cl)cc2)o1	n	2.4	n	n	n	n
COc1cccc(-c2nc(-c3ccc(NC(=O)c4cccnc4)cc3)no2)c1	n	n	n	n	n	n
COC(=O)Cn1c(=NC(=O)C2COc3ccccc3O2)sc2cc(S(N)(=O)=O)ccc21 (configuration not stated)	n	x	x	x	x	n
N#Cc1ccc(OCc2nnc(SCC(=O)N3CCCc4ccccc43)n2-c2ccccc2)cc1	n	n	n	n	-7.4	n
Cc1cc(C)c(S(=O)(=O)n2c([N+](=O)[O-])cnc2C)c(C)c1	n	x	x	x	x	n
Cc1cc(C)n2nc(-c3ccc(F)cc3)nc2n1	23	n	n	n	n	n
COCCCNC(=S)N(Cc1cccnc1)Cc1ccc(OC)c(OC)c1	n	x	x	x	x	n
O=C(NCc1ccc2c(c1)OCO2)c1cc2ncc(Br)cn2n1	n	-2.1	n	n	n	n
O=C(Nc1ccc(Cl)c(Cl)c1)N1CCSC1c1ccco1 (configuration not stated)	x	-2.07	n	n	-7.68	n
COc1ccccc1-n1c(SCC(=O)NC2CCCCC2)nc2c(c1=O)SCC2	54	n	x	n	x	n
c1ccc(-c2nc(N3CCN(c4ccccc4)CC3)nc(-n3ccnc3)n2)cc1	38.5	n	n	n	n	n
CN(Cc1ccccc1)c1oc(-c2ccco2)nc1C#N	n	n	n	n	-4.2	n
SMILES	Measles CPE	DAT uptake mod	Pyk2 oligo antag	HIV Rev-RRE inh	Cav3 T inh	Phagocytosis inh
Cc1ccc(C2CC(C(F)(F)F)n3ncc(C(N)=O)c3N2)cc1 (configuration not stated)	n	n	n	n	n	n
Cc1ccc(CCNC(=O)c2nnn(-c3cc(C)cc(C)c3)c2N)cc1	n	n	n	n	n	n
COC(=O)/C=C1/S/C(=N/N=C/c2ccc(N(C)C)cc2)NC1=O	n	x	x	x	x	n
COc1ccc(-c2nnn(CC(=O)N(CC(=O)NC3CCCC3)c3cccc(C)c3)n2)cc1OC	n	2.8	n	n	n	n
COC(=O)C1CCN(C(c2cc(OC)c(OC)c(OC)c2)c2sc3nc(C)nn3c2O)CC1 (configuration not stated)	34.3	n	x	x	n	n
CCN(CC)S(=O)(=O)c1ccc(NC(=O)CCC2CCCCC2)cc1	n	n	n	n	-4.4	n
CCc1ccc(NC(=O)C(=O)NNC(=O)COc2cccc(OC)c2)cc1	n	x	x	x	x	n
CC1(C)C(c2ccccc2)=[N+]([O-])C2(CCCCC2=O)N1O (configuration not stated)	n	n	n	n	n	x

Source: PubChem BioAssay (several laboratories)
